Measurements as given in ChEMBL document CHEMBL4706538, “Novel pleuromutilin derivatives with substituted 6-methylpyrimidine: Design, synthesis and antibacterial evaluation” (2020).
Values after ≈ are worked out from the molar mass of the structure shown.

Assays:
Assay type in all cases: functional
Conditions in all cases: time 18-24 hrs
Staphylococcus aureus [1] = assay: Antibacterial activity against Staphylococcus aureus ATCC 25923 measured after 18 to 24 hrs by microtiter dilution method
In short: (§1)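 Compounds were taken up in 25% DMSO at 64 μg/mL and serially diluted two-fold in water (11 dilutions). Log-phase bacteria grown in MHB were diluted to 10^5-10^6 CFU/mL and mixed 1:1 with the dilutions. Plates were incubated at 37 °C for 18-24 h. MIC was the lowest concentration giving no growth by OD492, averaged over three independent experiments.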

[2] = system: Staphylococcus epidermidis; assay: Antibacterial activity against Staphylococcus epidermidis ATCC 51625 measured after 18 to 24 hrs by microtiter dilution method; in short: as §1
Staphylococcus aureus [3] = assay: Antibacterial activity against Staphylococcus aureus BNCC 337371 measured after 18 to 24 hrs by microtiter dilution method; in short: as §1
[4] = system: Streptococcus dysgalactiae; assay: Antibacterial activity against Streptococcus dysgalactiae measured after 18 to 24 hrs by microtiter dilution method; in short: as §1
Streptococcus agalactiae = assay: Antibacterial activity against Streptococcus agalactiae measured after 18 to 24 hrs by microtiter dilution method; in short: as §1
Enterococcus faecalis = assay: Antibacterial activity against Enterococcus faecalis measured after 18 to 24 hrs by microtiter dilution method; in short: as §1
Pasteurella multocida = assay: Antibacterial activity against Pasteurella multocida CVCC 1659 measured after 18 to 24 hrs by microtiter dilution method; in short: as §1
Escherichia coli = assay: Antibacterial activity against Escherichia coli CICC 10389 measured after 18 to 24 hrs by microtiter dilution method; in short: as §1

SMILES	MIC (Staphylococcus aureus [1])	MIC [2]	MIC (Staphylococcus aureus [3])	MIC [4]	MIC (Streptococcus agalactiae)	MIC (Enterococcus faecalis)	MIC (Pasteurella multocida)	MIC (Escherichia coli)
C=C[C@]1(C)C[C@@H](OC(=O)CSc2nc(C)cc(N3CCC[C@@H](O)C3)n2)[C@@]2(C)[C@H](C)CC[C@]3(CCC(=O)[C@H]32)[C@@H](C)[C@@H]1O	0.21 µM (≈ 0.123 µg/mL)	0.21 µM (≈ 0.123 µg/mL)	0.21 µM (≈ 0.123 µg/mL)	0.11 µM (≈ 0.0644 µg/mL)	0.05 µM (≈ 0.0293 µg/mL)	27.3 µM (≈ 16 µg/mL)	27.3 µM (≈ 16 µg/mL)	> 54.7 µM
C=C[C@]1(C)C[C@@H](OC(=O)CSc2nc(C)cc(O)n2)[C@@]2(C)[C@H](C)CC[C@]3(CCC(=O)[C@H]32)[C@@H](C)[C@@H]1O	0.25 µM (≈ 0.126 µg/mL)	0.25 µM (≈ 0.126 µg/mL)	0.25 µM (≈ 0.126 µg/mL)	0.12 µM (≈ 0.0603 µg/mL)	0.12 µM (≈ 0.0603 µg/mL)	16 µM (≈ 8.02 µg/mL)	7.95 µM (≈ 4 µg/mL)	> 63.8 µM
C=C[C@]1(C)C[C@@H](OC(=O)CSc2nc(C)cc(N(C)C)n2)[C@@]2(C)[C@H](C)CC[C@]3(CCC(=O)[C@H]32)[C@@H](C)[C@@H]1O	0.12 µM (≈ 0.0636 µg/mL)	0.24 µM (≈ 0.127 µg/mL)	0.24 µM (≈ 0.127 µg/mL)	0.12 µM (≈ 0.0636 µg/mL)	0.12 µM (≈ 0.0636 µg/mL)	15.1 µM (≈ 8 µg/mL)	30.2 µM (≈ 16 µg/mL)	> 60.5 µM
C=C[C@]1(C)C[C@@H](OC(=O)CSc2nc(C)cc(N3CCC(CO)CC3)n2)[C@@]2(C)[C@H](C)CC[C@]3(CCC(=O)[C@H]32)[C@@H](C)[C@@H]1O	0.21 µM (≈ 0.126 µg/mL)	0.42 µM (≈ 0.252 µg/mL)	0.84 µM (≈ 0.504 µg/mL)	0.42 µM (≈ 0.252 µg/mL)	0.84 µM (≈ 0.504 µg/mL)	53.5 µM (≈ 32.1 µg/mL)	53.5 µM (≈ 32.1 µg/mL)	> 53.5 µM
C=C[C@]1(C)C[C@@H](OC(=O)CSc2nc(C)cc(N3CC[C@@H](O)C3)n2)[C@@]2(C)[C@H](C)CC[C@]3(CCC(=O)[C@H]32)[C@@H](C)[C@@H]1O	0.11 µM (≈ 0.0629 µg/mL)	0.11 µM (≈ 0.0629 µg/mL)	0.22 µM (≈ 0.126 µg/mL)	0.22 µM (≈ 0.126 µg/mL)	0.11 µM (≈ 0.0629 µg/mL)	28 µM (≈ 16 µg/mL)	14 µM (≈ 8 µg/mL)	> 56 µM
C=C[C@]1(C)C[C@@H](OC(=O)CSc2nc(C)cc(OCCN)n2)[C@@]2(C)[C@H](C)CC[C@]3(CCC(=O)[C@H]32)[C@@H](C)[C@@H]1O	0.92 µM (≈ 0.502 µg/mL)	0.92 µM (≈ 0.502 µg/mL)	0.92 µM (≈ 0.502 µg/mL)	0.23 µM (≈ 0.126 µg/mL)	0.46 µM (≈ 0.251 µg/mL)	58.7 µM (≈ 32 µg/mL)	> 58.7 µM	> 58.7 µM
C=C[C@]1(C)C[C@@H](OC(=O)CSc2nc(C)cc(N(CC)CC)n2)[C@@]2(C)[C@H](C)CC[C@]3(CCC(=O)[C@H]32)[C@@H](C)[C@@H]1O	0.22 µM (≈ 0.123 µg/mL)	0.45 µM (≈ 0.251 µg/mL)	0.45 µM (≈ 0.251 µg/mL)	0.22 µM (≈ 0.123 µg/mL)	0.11 µM (≈ 0.0614 µg/mL)	28.7 µM (≈ 16 µg/mL)	57.4 µM (≈ 32 µg/mL)	> 57.4 µM
C=C[C@]1(C)C[C@@H](OC(=O)CSc2nc(C)cc(N3CCN(C)CC3)n2)[C@@]2(C)[C@H](C)CC[C@]3(CCC(=O)[C@H]32)[C@@H](C)[C@@H]1O	0.43 µM (≈ 0.251 µg/mL)	0.43 µM (≈ 0.251 µg/mL)	0.43 µM (≈ 0.251 µg/mL)	0.43 µM (≈ 0.251 µg/mL)	0.11 µM (≈ 0.0643 µg/mL)	54.8 µM (≈ 32 µg/mL)	54.8 µM (≈ 32 µg/mL)	> 54.8 µM
C=C[C@]1(C)C[C@@H](OC(=O)CSc2nc(C)cc(N3CCC(O)CC3)n2)[C@@]2(C)[C@H](C)CC[C@]3(CCC(=O)[C@H]32)[C@@H](C)[C@@H]1O	0.21 µM (≈ 0.123 µg/mL)	0.21 µM (≈ 0.123 µg/mL)	0.21 µM (≈ 0.123 µg/mL)	0.11 µM (≈ 0.0644 µg/mL)	0.11 µM (≈ 0.0644 µg/mL)	13.7 µM (≈ 8.01 µg/mL)	27.3 µM (≈ 16 µg/mL)	> 54.7 µM
